The RNAGym collection of RNA variant scans (doi:10.1126/science.aae0568)
This sample holds only a part of the variants without activity.

B1: tRNA (parent)
chain: GUUCCGUUGGCGUAAUGGUAACGCGUCUCCCUCCUAAGGAGAAGACUGCGGGUUCGAGUCCCGUACGGAACG

Variants of: B1
Assay: yeast fitness relative to wild type (ratio to wild type); higher = fitter; tRNA-Arg(CCU), competitive growth, 37 C, YPD
Summary of the method: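 Gene amplicons from the start population and from each of six end populations were read by 100-nucleotide paired-end sequencing. Those end populations came from pooled Saccharomyces cerevisiae strains carrying tRNA-Arg(CCU) gene variants at the native locus, competed in YPD at 37°C for 24 hours. Fitness relative to wild type was worked out from changes in genotype frequencies. Genotypes needed ≥ 100 starting reads, and estimates < 0.5 were set to 0.5.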

GUUCCGUUGGCGUAAUGGUAACGCGUCUCCCUCCUAAGGAGAAGUCUGCGGGUUCGAGUCCGCUACGGAACG and GUUCCGUUGGCGUAAUGGUAACGCGUCUCCCUCCUAAGGAGAAGAUUGCGGCUUCGUGUCCCGUACGGAACG cannot be ordered by yeast fitness: ≤ 0.5 for the first, ≤ 0.5 for the second.

Going from GUUCCGUUGGCGUAAUGGUAACGCGUCUCCCUCCUAAGGAGAAGAUUGCGGGUUUGAGUCCCGUACGGAACG to GUUCCGUUGGCGUAAUGGUAACGCGUCUCCCUCCUAAGGAGAAGAUUGCGGGUUGGAGUCCCGUACGGAACG, the yeast fitness falls from 0.823 to 0.65.

Compared with GUUCCGUUGGCGUAAUGGUAACGCGUCUCCCUCCUAAGGAGAAGUCUGCGGGUCCGAGUCCCGUACGGAACG, GUUCCGUUGGCGUAAUGGUAACGCGUCUCCCUCCUAAGGAGAAGAGUGCGGGUCCGAGUCCAGUACGGAACG is lower in yeast fitness: 0.886 for the first, ≤ 0.5 for the second.

Going from GUUCCGUUGGCGUAAUGGUAACGCGUCUCCCUCCUAAGGAGAAGGCUGCGGGUUCGAGCCCCGUACGGAACG to GUUCCGUUGGCGUAAUGGUAACGCGUCUCCCUCCUAAGGAGAAGAGUGCGGGAUCGAGUCCCGUACGGAACG, the yeast fitness falls from 1.03 to 0.75.

Compared with GUUCCGUUGGCGUAAUGGUAACGCGUCUCCCUCCUAAGGAGAAGAUUGCGGGUUCGAGUCCCGUCCGGAACG, GUUCCGUUGGCGUAAUGGUAACGCGUCUCCCUCCUAAGGAGAAGUCUGCGGGUUCGUGUCCCGUACGGAACG is lower in yeast fitness: 0.997 for the first, 0.744 for the second.

Going from GUUCCGUUGGCGUAAUGGUAACGCGUCUCCCUCCUAAGGAGAAGUCUGCGGGUUCGAGUCCCGUCCGAAACG to GUUCCGUUGGCGUAAUGGUAACGCGUCUCCCUCCUAAGGAGAAGAGUGCGGGUCCGAGUCCCGUACGGCACG, the yeast fitness rises from 0.567 to 0.601.

First: GUUCCGUUGGCGUAAUGGUAACGCGUCUCCCUCCUAAGGAGAAGUCUGCAGGUUCGAGUCCCGCACGGAACG
Second: GUUCCGUUGGCGUAAUGGUAACGCGUCUCCCUCCUAAGGAGAAGUCUGGGGGUUCGAGUCCCGUACGGAACG
The yeast fitness of the first is lower: 0.72 for the first, 0.872 for the second.

First: GUUCCGUUGGCGUAAUGGUAACGCGUCUCCCUCCUAAGGAGAAGUCUGCGGGUUCGGGCCCCGUACGGAACG
Second: GUUCCGUUGGCGUAAUGGUAACGCGUCUCCCUCCUAAGGAGAAGAUUGCGGGUUCGAGUCCCGUUCGGUACG
The yeast fitness of the first is lower: 0.597 for the first, 0.737 for the second.

Going from GUUCCGUUGGCGUAAUGGUAACGCGUCUCCCUCCUAAGGAGAAGAUUGCGAGUUCGAGUCCCGUACGGAACG to GUUCCGUUGGCGUAAUGGUAACGCGUCUCCCUCCUAAGGAGAAGAGUGCGGGUUUGAGUCCCGUACGGAACG, the yeast fitness falls from 1.02 to 0.769.

Compared with GUUCCGUUGGCGUAAUGGUAACGCGUCUCCCUCCUAAGGAGAAGUCUGCGGGUUCGAGUCCCGUCCGGAACG, GUUCCGUUGGCGUAAUGGUAACGCGUCUCCCUCCUAAGGAGAAGAUUGCGGGUUCGAGUUCCGUCCGGAACG is lower in yeast fitness: 0.801 for the first, 0.589 for the second.

Going from GUUCCGUUGGCGUAAUGGUAACGCGUCUCCCUCCUAAGGAGAAGAUUGCGGGUUCGAGUCCCGUAUGGAACG to GUUCCGUUGGCGUAAUGGUAACGCGUCUCCCUCCUAAGGAGAAGAAUGCGGGUUCGAGUCUCGUACGGAACG, the yeast fitness falls from 1.02 to 0.901.

Going from GUUCCGUUGGCGUAAUGGUAACGCGUCUCCCUCCUAAGGAGAAGAAGGCAGGUUCGAGUCCCGUACGGAACG to GUUCCGUUGGCGUAAUGGUAACGCGUCUCCCUCCUAAGGAGAAGAAUGCGGGUUCGACUCCCGUACGGAACG, the yeast fitness rises from 0.544 to 0.874.

GUUCCGUUGGCGUAAUGGUAACGCGUCUCCCUCCUAAGGAGAAGAUUGCAGGUUCGAGUCCCGUAGGGAACG and GUUCCGUUGGCGUAAUGGUAACGCGUCUCCCUCCUAAGGAGAAGUCUGCGGGUUCGAGUCACGUACAGAACG cannot be ordered by yeast fitness: ≤ 0.5 for the first, ≤ 0.5 for the second.

Compared with GUUCCGUUGGCGUAAUGGUAACGCGUCUCCCUCCUAAGGAGAAGUCUGCGGGUUCGAGUCCCGUAUGGAACG, GUUCCGUUGGCGUAAUGGUAACGCGUCUCCCUCCUAAGGAGAAGUCUGCGGGUUCGAGUCCCGUAAGGAACG is lower in yeast fitness: 0.979 for the first, 0.649 for the second.

Compared with GUUCCGUUGGCGUAAUGGUAACGCGUCUCCCUCCUAAGGAGAAGAUUGCCGGUUCGAGUCCCGUACGGAACG, GUUCCGUUGGCGUAAUGGUAACGCGUCUCCCUCCUAAGGAGAAGAGUGCGGGUUCGGGUCCCGUACGGAACG is higher in yeast fitness: 0.819 for the first, 0.987 for the second.

Going from GUUCCGUUGGCGUAAUGGUAACGCGUCUCCCUCCUAAGGAGAAGAGUACGGAUUCGAGUCCCGUACGGAACG to GUUCCGUUGGCGUAAUGGUAACGCGUCUCCCUCCUAAGGAGAAGUCUGCGGGUUCGAGUCCCGAACGGAACG, the yeast fitness falls from 0.913 to 0.708.

Compared with GUUCCGUUGGCGUAAUGGUAACGCGUCUCCCUCCUAAGGAGAAGAAUGCGGGUUCGAGUCUCGUACGGGACG, GUUCCGUUGGCGUAAUGGUAACGCGUCUCCCUCCUAAGGAGAAGGCUGCGAGUUCGAGUCCCGUACGGAACG is higher in yeast fitness: ≤ 0.5 for the first, 0.716 for the second.

Compared with GUUCCGUUGGCGUAAUGGUAACGCGUCUCCCUCCUAAGGAGAAGGCCCCGGGUUCGAGACCCGUACGGAACG, GUUCCGUUGGCGUAAUGGUAACGCGUCUCCCUCCUAAGGAGAAGAGUGAGGGUUCGAGUCUCGUACGGAACG is higher in yeast fitness: 0.576 for the first, 0.597 for the second.

With GUUCCGUUGGCGUAAUGGUAACGCGUCUCCCUCCUAAGGAGAAGUCUGCGGGUUCCAAUCCCGUUCGGAACG the yeast fitness was 0.5.
